What was measured:
Cannabinoid receptor 2 [1] = biological target: T1, Cannabinoid receptor 2 (Homo sapiens, UniProt P34972); test: Inverse agonist activity at human CB2 receptor expressed in CHO cell membrane assessed as increase in forskolin-stimulated cAMP production at 10 uM by scintillation counting analysis relative to WIN55212-2
Summary of the method: (§1)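 Whole hCB₂ CHO cells (1 × 10⁶/assay) in HEPES-buffered saline with glucose, pH 7.4, preincubated 10 min at 37 °C with 0.5 mM Ro 20-1724. Compound at 1 or 10 μM with 1 μM forskolin. Stopped with cold 6% TCA, ether-extracted; cAMP measured by [³H]cAMP competition binding with adrenal binding protein. Expressed as % increase versus WIN 55,212-2 (set −100%); n = 4.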

Cannabinoid receptor 2 [2] = biological target: T1, Cannabinoid receptor 2; test: Inverse agonist activity at human CB2 receptor expressed in CHO cell membrane assessed as increase in forskolin-stimulated cAMP production at 1 uM by scintillation counting analysis relative to WIN55212-2; summary of the method: as §1
Homo sapiens = species: Homo sapiens; test: Selectivity index, ratio of Ki for human CB1 receptor to Ki for human CB2 receptor
Cannabinoid receptor 2 [3] = biological target: T1, Cannabinoid receptor 2; test: Displacement of [3H]CP-55940 from human CB2 receptor expressed in CHO cell membrane after 60 mins by scintillation counting analysis; assay type: cell membranes
Summary of the method: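 Human CB₂-expressing CHO cell membranes in 50 mM Tris-HCl, 0.5% BSA, 5 mM MgCl₂, 1 mM EDTA, pH 7.4. Binding of 0.5 nM [³H]CP-55,940 competed with 1 nM–10 μM compound for 60 min at 30 °C, then GF/C filtration and scintillation counting. Ki by Cheng-Prusoff from IC50; mean SEM of n = 4.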

Cannabinoid receptor 1 [4] = biological target: T2, Cannabinoid receptor 1 (Homo sapiens, UniProt P21554); test: Displacement of [3H]CP-55940 from human CB1 receptor expressed in CHO cell membrane after 90 mins by scintillation counting analysis; assay type: cell membranes
T2 sequence (P21554 whole entry): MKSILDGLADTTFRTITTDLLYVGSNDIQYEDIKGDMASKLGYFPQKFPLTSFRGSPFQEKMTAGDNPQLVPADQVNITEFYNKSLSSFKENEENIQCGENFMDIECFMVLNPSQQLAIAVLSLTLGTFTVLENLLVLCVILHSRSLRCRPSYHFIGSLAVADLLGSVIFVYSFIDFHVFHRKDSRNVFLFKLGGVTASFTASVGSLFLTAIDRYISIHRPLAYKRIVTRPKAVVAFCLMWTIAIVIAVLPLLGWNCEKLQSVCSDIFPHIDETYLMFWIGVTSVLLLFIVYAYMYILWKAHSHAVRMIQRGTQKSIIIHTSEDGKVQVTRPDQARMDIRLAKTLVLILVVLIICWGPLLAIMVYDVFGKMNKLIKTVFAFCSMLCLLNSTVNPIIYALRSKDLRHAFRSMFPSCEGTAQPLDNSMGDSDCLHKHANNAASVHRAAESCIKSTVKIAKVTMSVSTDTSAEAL
Summary of the method: (§2)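 Membranes from CHO cells stably expressing human CB₁ (G418-maintained), suspended in 50 mM Tris-HCl, 0.5% BSA, 5 mM MgCl₂, 2.5 mM EDTA, pH 7.4. Displacement of 0.5 nM [³H]CP-55,940 by 1 nM–10 μM compound, 90 min, 30 °C. Filtration on GF/C, scintillation counting. Cheng-Prusoff Ki, LIGAND fitting; mean SEM, n = 4.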

Cannabinoid receptor 1 [5] = biological target: T2, Cannabinoid receptor 1; test: Displacement of [3H]CP-55940 from human CB1 receptor expressed in CHO cell membrane at > 10 uM after 90 mins by scintillation counting analysis; assay type: cell membranes; summary of the method: as §2
[6] = biological target: Cannabinoid receptor 1 (Rattus norvegicus) (UniProt P20272); test: Displacement of [3H]CP-55940 from Sprague-Dawley rat brain CB1 receptor at > 10 uM after 90 mins by scintillation counting analysis
Sequence of Cannabinoid receptor 1 (Rattus norvegicus) (P20272 whole entry): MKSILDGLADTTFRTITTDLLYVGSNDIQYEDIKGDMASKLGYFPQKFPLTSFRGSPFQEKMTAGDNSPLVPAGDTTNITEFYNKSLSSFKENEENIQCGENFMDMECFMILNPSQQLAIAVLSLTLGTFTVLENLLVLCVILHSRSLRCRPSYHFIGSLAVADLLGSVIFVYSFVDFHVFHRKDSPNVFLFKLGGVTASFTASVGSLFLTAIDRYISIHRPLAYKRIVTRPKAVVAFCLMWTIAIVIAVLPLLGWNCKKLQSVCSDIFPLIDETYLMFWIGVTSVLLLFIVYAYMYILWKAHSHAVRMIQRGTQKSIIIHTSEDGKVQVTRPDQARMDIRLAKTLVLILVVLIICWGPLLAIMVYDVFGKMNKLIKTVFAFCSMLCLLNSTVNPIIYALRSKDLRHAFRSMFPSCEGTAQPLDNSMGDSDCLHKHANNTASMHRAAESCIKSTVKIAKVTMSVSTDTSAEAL
Summary of the method: (§3)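 Competition with [³H]CP-55,940 (1.0 nM stated in rat CB₁ section; 0.5 nM in general protocol) against 1 nM–10 μM compound, 90 min at 30 °C. GF/C filtration, scintillation counting. Ki via Cheng-Prusoff; mean SEM, n = 4.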

Cannabinoid receptor 1 [7] = biological target: Cannabinoid receptor 1 (Rattus norvegicus, UniProt P20272); test: Displacement of [3H]CP-55940 from Sprague-Dawley rat brain CB1 receptor after 90 mins by scintillation counting analysis; summary of the method: as §3
Sequence of Cannabinoid receptor 1 (Rattus norvegicus, UniProt P20272) (P20272 whole entry): as above

Cannabinoid receptor 2 [8] = biological target: T3, Cannabinoid receptor 2 (Rattus norvegicus, UniProt Q9QZN9); test: Displacement of [3H]CP-55940 from Sprague-Dawley rat spleen CB2 receptor after 60 mins by scintillation counting analysis
T3 sequence (Q9QZN9 whole entry): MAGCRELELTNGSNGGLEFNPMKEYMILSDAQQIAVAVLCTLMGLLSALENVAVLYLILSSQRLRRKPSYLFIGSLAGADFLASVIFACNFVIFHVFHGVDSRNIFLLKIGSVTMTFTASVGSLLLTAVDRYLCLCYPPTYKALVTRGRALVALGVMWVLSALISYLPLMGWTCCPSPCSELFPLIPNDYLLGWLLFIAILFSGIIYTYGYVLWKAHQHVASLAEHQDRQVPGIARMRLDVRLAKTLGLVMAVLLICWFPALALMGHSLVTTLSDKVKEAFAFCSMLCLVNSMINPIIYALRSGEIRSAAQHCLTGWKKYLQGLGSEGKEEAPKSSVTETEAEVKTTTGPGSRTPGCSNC
Summary of the method: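 Competed against 0.5 nM [³H]CP-55,940 using 1 nM–10 μM compound for 60 min at 30 °C. Bound ligand collected on GF/C filters and counted. Ki from IC50 by Cheng-Prusoff; mean SEM of n = 4.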

T1 sequence (P34972 whole entry): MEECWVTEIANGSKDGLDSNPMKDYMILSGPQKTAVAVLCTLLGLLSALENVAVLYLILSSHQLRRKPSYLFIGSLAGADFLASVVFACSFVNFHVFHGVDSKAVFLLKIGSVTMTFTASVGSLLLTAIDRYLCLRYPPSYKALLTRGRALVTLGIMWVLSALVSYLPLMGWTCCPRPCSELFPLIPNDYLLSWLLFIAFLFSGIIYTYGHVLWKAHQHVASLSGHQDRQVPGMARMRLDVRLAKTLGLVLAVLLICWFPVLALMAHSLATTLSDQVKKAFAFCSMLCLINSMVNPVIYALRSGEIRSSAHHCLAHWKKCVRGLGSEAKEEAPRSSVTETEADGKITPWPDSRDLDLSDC

Row | SMILES | Activity (Cannabinoid receptor 2 [1]) [%] | Activity (Cannabinoid receptor 2 [2]) [%] | Ratio Ki (Homo sapiens) | Ki (Cannabinoid receptor 2 [3]) [µM] | Ki (Cannabinoid receptor 1 [4]) [µM] | Activity (Cannabinoid receptor 1 [5]) [%] | Activity [6] [%] | Ki (Cannabinoid receptor 1 [7]) [µM] | Ki (Cannabinoid receptor 2 [8]) [µM]
1 | CCCCCn1cc(C(=O)NC23CC4CC(CC(C4)C2)C3)c(=O)n2nc(-c3ccc(C)s3)cc12 | 68 | 38 | > 862 | 0.0116 | > 10 | 31 | 33 | > 10 | 0.0122
2 | CCCCCn1cc(C(=O)NC23CC4CC(CC(C4)C2)C3)c(=O)n2nc(-c3ccccc3C)cc12 | 184 | 155 | > 3500 | 0.00286 | > 10 | 22 | 30 | > 10 | 0.00321
3 | CCCCCn1cc(C(=O)NC2CCCCCC2)c(=O)n2nc(-c3ccccc3C)cc12 | 125 | 107 | > 1120 | 0.00893 | > 10 | 34 | 45 | > 10 | 0.00953
4 | CCCCCn1cc(C(=O)NC23CC4CC(CC(C4)C2)C3)c(=O)n2nc(-c3ccco3)cc12 | 124 | 107 | > 2030 | 0.00492 | > 10 | 34 | 40 | > 10 | 0.00514
5 | CCCCCn1cc(C(=O)NC2CCCCC2)c(=O)n2nc(-c3ccc(C)cc3)cc12 | 93 | 63 | > 175 | 0.057 | > 10 | 20 | 25 | > 10 | 0.062
6 | CCCCCn1cc(C(=O)NC23CC4CC(CC(C4)C2)C3)c(=O)n2nc(C)c(-c3ccccc3)c12 | 51 | 34 | > 55 | 0.181 | > 10 | 15 | 15 | > 10 | 0.214
7 | CCCCCn1cc(C(=O)NC2CCCCC2)c(=O)n2nc(C(C)(C)C)cc12 | 115 | 85 | 55 | 0.0123 | 0.675 |  |  | 0.72 | 0.0142
8 | CCCCCn1cc(C(=O)NC2CCCCCC2)c(=O)n2nc(-c3ccccc3)cc12 | 134 | 103 | 27 | 0.031 | 0.825 |  |  | 0.9 | 0.035
9 | CCCCCn1cc(C(=O)NC2CCCCCC2)c(=O)n2nc(CC)cc12 | 159 | 137 | 38 | 0.00522 | 0.2 |  |  | 0.22 | 0.00563
10 | CCCCCn1cc(C(=O)NC23CC4CC(CC(C4)C2)C3)c(=O)n2nc(C)c(Br)c12 | 48 | 32 | > 45 | 0.22 | > 10 | 1 | 1 | > 10 | 0.272
11 | CCCCCn1cc(C(=O)NC23CC4CC(CC(C4)C2)C3)c(=O)n2nc(-c3cccs3)cc12 | 102 | 89 | > 1600 | 0.00624 | > 10 | 26 | 22 | > 10 | 0.00752
12 | CCCCCn1cc(C(=O)NC2CCCCCC2)c(=O)n2nc(C)cc12 | 63 | 44 | 51 | 0.0103 | 0.527 |  |  | 0.642 | 0.0124
13 | CCCCCn1cc(C(=O)NC2CCCCC2)c(=O)n2nc(C)cc12 | 54 | 42 | 58 | 0.022 | 1.28 |  |  | 1.58 | 0.026
14 | CCCCCn1cc(C(=O)NC2CCC(C)CC2)c(=O)n2nc(C)cc12 (centres undefined) | 67 | 48 | 23 | 0.106 | 2.43 |  |  | 2.6 | 0.12
15 | CCCCCn1cc(C(=O)NC2CCCCC2)c(=O)n2nc(-c3ccccc3)cc12 | 123 | 92 | 17 | 0.042 | 0.702 |  |  | 0.75 | 0.05
16 | CCCCCn1cc(C(=O)NC2CCCCC2)c(=O)n2nc(CC)cc12 | 146 | 121 | 40 | 0.0104 | 0.42 |  |  | 0.48 | 0.0115
17 | CCCCCn1cc(C(=O)NC23CC4CC(CC(C4)C2)C3)c(=O)n2nc(C(C)(C)C)cc12 | 189 | 114 | 124 | 0.00495 | 0.612 |  |  | 0.675 | 0.00554
18 | CCCCCn1cc(C(=O)NC23CC4CC(CC(C4)C2)C3)c(=O)n2nc(C)cc12 | 75 | 56 | 88 | 0.0127 | 1.12 |  |  | 1.46 | 0.0153
19 | CCCCCn1cc(C(=O)NCc2ccccc2)c(=O)n2nc(C)cc12 | 52 | 38 | 9.2 | 0.358 | 3.29 |  |  | 3.69 | 0.428
